Rows were chosen to be rich in hits. Some 5% of all compounds tested hit in one or more screens of this group.
Beta cell apopt: blocks beta cell apoptosis; INS-1E cytokine-induced death, ATP luminescence, 48 h; percent of positive-control rescue, neutral wells zero; actives 0.8% (n = 300,000); protection from apoptosis, % (no concentration beside the values);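 active = Every replicate reaches about 75%, or at least half do and their mean reaches it too, limit read from the data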;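 also: 0% = cytokine-treated negative control wells and 100% = positive control rescue; higher means more ATP so stronger rescue from cytokine killing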
CSC inhib: blocks cancer stem cells; cancer stem cell-like cells viability, luminescence; inhibition, % at 7.5 µM; actives 1.1% (n = 300,000); in the data active = inhibition above about 75%; tested in HMLE shEcad cells
Mdm2 MdmX PPI: inhibitors of human Mdm2/MdmX interaction. AID 485346. O15151+Q00987. inhibition, % at 8 µM. actives 3% (n = 330,000). SaOS-2 split-luciferase Mdm2/MdmX complementation, luminescence;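 active = inhibition of at least 50% at 8 µM in the primary screen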
Target sequence (O15151 whole entry, looked up): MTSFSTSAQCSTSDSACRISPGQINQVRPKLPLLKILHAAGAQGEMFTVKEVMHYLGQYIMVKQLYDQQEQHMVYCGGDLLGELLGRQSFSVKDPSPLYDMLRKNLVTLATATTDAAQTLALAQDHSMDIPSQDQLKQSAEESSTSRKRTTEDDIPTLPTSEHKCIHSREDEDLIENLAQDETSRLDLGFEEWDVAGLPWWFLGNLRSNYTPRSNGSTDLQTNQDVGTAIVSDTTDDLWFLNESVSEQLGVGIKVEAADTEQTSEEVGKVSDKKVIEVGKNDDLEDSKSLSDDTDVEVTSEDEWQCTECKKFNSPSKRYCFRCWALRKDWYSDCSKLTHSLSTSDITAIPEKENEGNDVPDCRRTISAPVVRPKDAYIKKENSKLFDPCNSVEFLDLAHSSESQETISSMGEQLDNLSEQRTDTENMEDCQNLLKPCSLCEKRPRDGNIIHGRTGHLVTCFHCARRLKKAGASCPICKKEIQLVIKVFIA
Target sequence (Q00987 whole entry, looked up): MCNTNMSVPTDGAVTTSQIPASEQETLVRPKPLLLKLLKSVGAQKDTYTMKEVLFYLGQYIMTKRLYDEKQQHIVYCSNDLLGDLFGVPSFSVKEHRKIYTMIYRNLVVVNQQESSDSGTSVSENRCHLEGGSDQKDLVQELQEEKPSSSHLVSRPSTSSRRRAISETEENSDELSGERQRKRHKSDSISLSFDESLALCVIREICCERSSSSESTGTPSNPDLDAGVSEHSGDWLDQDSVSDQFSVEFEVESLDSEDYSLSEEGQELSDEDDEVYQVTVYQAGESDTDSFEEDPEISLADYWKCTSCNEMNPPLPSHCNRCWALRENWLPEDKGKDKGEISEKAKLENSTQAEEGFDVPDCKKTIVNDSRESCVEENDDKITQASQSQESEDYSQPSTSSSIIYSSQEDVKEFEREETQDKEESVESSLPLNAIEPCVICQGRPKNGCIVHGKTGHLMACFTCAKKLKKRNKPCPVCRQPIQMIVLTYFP
XBP1 UPR activ: adaptive UPR (XBP1) activation. CHO-XBP1 luciferase reporter, IRE1-XBP1 UPR activation, luminescence; percent of tunicamycin response, DMSO as zero. actives 0.33% (n = 330,000). AID 463104. activation, % at 20 µM;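 active = versus positive control, 20 µM dose yields 30% or more activation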;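 also: 100% = tunicamycin at 10 µg/mL and 0% = DMSO only wells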
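incubation = overnight seeding at 37 °C, 6 h compound treatment at 37 °C | assay system = CHO-XBP1 cells stably carrying IRE1-XBP1-driven luciferase reporter | input = 1000 cells per well | detection = luciferase luminescence | dosing = single point, 20 µM final compound, 1% DMSO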
CHOP UPR activ: apoptotic UPR (CHOP) activation; CHO-CHOP luciferase reporter, luminescence; percent of tunicamycin response over DMSO baseline; AID 449763; actives 0.34% (n = 330,000); activation, % at 10 µM;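 active = at 10 µM dose, activation of 40% or more, normalized to positive control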;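 also: 100% = tunicamycin at 10 µg/mL and 0% = DMSO alone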
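Dosing – one dose, 10 µM in 0.5% DMSO · System – CHO-CHOP cells, stable luciferase reporter of PERK-eIF2a-CHOP signalling · Input – 500 cells/well · Control set – tunicamycin 10 µg/mL final as positive, DMSO-only wells as negative · Timing – 6 h compound treatment, 37 °C · Measure – % activation vs tunicamycin · Technique – luminescence read with Steady-Glo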
T cruzi inh: T. cruzi replication inhibition; T. cruzi beta-gal in NIH3T3, luminescence, 90 h; inhibition, % (concentration not given with the values); actives 1.4% (n = 300,000); AID 1885;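 active = mean inhibition across valid replicates above about 55%, limit read from the data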;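 also: signal also drops with host cell toxicity which is not excluded here; 0% = plate median of DMSO wells and 100% = zero luminescence signal; higher percent means less beta-gal luminescence so fewer parasites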
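System – NIH/3T3 host cells with β-galactosidase reporter T. cruzi · Doses – single 50 nL compound addition per well in DMSO · Reagent – 5000 T. cruzi trypomastigotes/well · Medium – Low-serum DMEM with 2% FBS · Timing – ≥90 h infection period, 3 h prior cell attachment · Evaluation – parasite load inhibition, % · Technique – GalScreen luminescence, 60 min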
Numbers without * were called inactive; x = not tested or not shown.

SMILES	Beta cell apopt	CSC inhib	Mdm2 MdmX PPI	XBP1 UPR activ	CHOP UPR activ	T cruzi inh
Fc1cccc(Cc2noc(CN3CCN(C4CCc5ccccc5C4)CC3)n2)c1 (centres undefined)	-6.1	20.7	15.9	1.6	-1.7	45.7
O=C(Nc1ccc(S(=O)(=O)N2CCOCC2)cc1)c1ccc([N+](=O)[O-])cc1Cl	3.7	-5.3	20.0	-8.6	-3.4	72.7*
COc1ccc(C(=O)c2cc([N+](=O)[O-])ccc2N2CCN(C)CC2)cc1	1.4	48.3	48.7	1.6	-1.1	-51.9
O=C(N/N=C/c1cn(-c2cccs2)nc1-c1ccccc1)c1ccccc1Br	7.0	83.3*	-7.3	1.0	3.1	11.5
CCCc1c(C(=O)NNc2ccc(C)cc2)cnn1-c1ccccc1	-8.8	93.0*	5.3	-2.2	-0.1	10.7
COC(=O)c1cn(C(=O)c2cccc(Br)c2)c2ccccc12	7.3	-8.6	27.2	1.3	-0.2	-8.6
O=C(Nc1ccc(-c2noc(-c3cccs3)n2)cc1)c1cccnc1	98.8*	15.7	-72.7	2.9	2.2	21.5
COc1cccc(/C=N/NC(N)=S)c1OCc1ccccc1Cl	6.2	10.5	33.3	2.2	2.4	59.3*
CC(CC(=O)N1CCN(S(=O)(=O)c2ccc(Cl)cc2)CC1)n1cncn1 (centres undefined)	-4.2	-1.4	18.7	-4.9	0.0	-9.6
CC(=O)NC(=S)Nc1ccc(S(=O)(=O)N(C)Cc2ccccc2)cc1	2.3	6.2	5.9	1.0	-0.3	68.3*
O=[N+]([O-])c1ccc(N2CCN(C(=S)Nc3ccc(F)cc3)CC2)cc1	76.3*	16.2	4.8	-2.2	1.0	-98.7
CCC1CCCCN1Cc1ccc(OC)c(C)c1C (centres undefined)	-2.3	8.2	9.1	-2.3	0.3	8.7
O=c1c([N+](=O)[O-])c(N2CCCC2)c2ccccc2n1-c1ccccc1	-3.3	-15.9	3.4	-2.6	2.7	2.0
COc1ccc(Br)cc1CN(C)CC(=O)NCCc1ccc(S(N)(=O)=O)cc1	-10.9	-10.0	11.2	-1.7	-0.3	9.8
O=C1c2ccccc2C(=O)c2[nH]cnc21	20.2	10.3	x	x	x	2.2
CC(=O)N1N=C(c2ccccc2)OC1c1ccc([N+](=O)[O-])s1 (centres undefined)	-10.0	-9.6	4.7	8.9	3.2	84.1*
CC(O)CNc1nc2sc3c(c2c(=O)n1Cc1ccco1)CCCCC3 (centres undefined)	90.5*	57.3	-25.4	2.7	4.4	3.3
CCOC(=O)c1c(NC(=O)C2=C(C)NC(=S)NC2c2ccccc2C(F)(F)F)sc(C)c1C (centres undefined)	4.4	23.9	26.5	2.5	2.8	62.4*
Cc1cc(SCc2ccc(Cl)c(Cl)c2)nc(=O)[nH]1	x	-2.7	-11.2	-1.1	0.0	2.5
CN(C)CCCn1c(-c2ccccc2)nc(=S)c2c1CCCC2	-3.4	x	-1.2	0.1	-1.0	59.4*
COCCn1c(-c2ccc(Br)cc2)csc1=Nc1cccnc1	x	x	31.9	1.2	-1.7	x
CCN(CC)CCCNC(=O)c1ccc(OCC(=O)Nc2ccccc2C(F)(F)F)c(OC)c1	-4.7	-14.3	-25.7	-0.3	0.2	54.8*
CCCCOc1ccc(C(=O)CCN2CCOCC2)cc1	3.1	-1.3	9.2	-2.2	-0.3	56.0*
Nc1nc(=S)c2ncn(C3OC(CO)C(O)C3O)c2[nH]1 (centres undefined)	-3.5	90.1*	x	x	x	-16.3
C[C@H]1CN([C@@H](C)CO)C(=O)c2cccc(NC(=O)Nc3ccc(C(F)(F)F)cc3)c2O[C@@H]1CN(C)C(=O)Nc1ccc(F)cc1	3.9	58.0	41.7	5.6	5.3	x
SMILES	Beta cell apopt	CSC inhib	Mdm2 MdmX PPI	XBP1 UPR activ	CHOP UPR activ	T cruzi inh
COc1ccc(Nc2oc(COc3ccccc3F)nc2C#N)cc1	2.6	10.7	-13.2	-2.0	6.9	-5.7
CN1/C(=C\C(=O)CN2C(=O)NC3(CCCCCC3)C2=O)C(C)(C)c2ccccc21	112.7*	-10.3	-2.7	-0.4	-0.4	37.9
COc1ccc(NC(=O)c2cccs2)cn1	-2.5	-0.8	17.9	-0.1	1.2	3.7
Cc1ccc(OCC(=O)Nc2ccc(S(=O)(=O)N(C)C3CCN(C)CC3)cc2)c(C)c1	11.2	48.0	22.8	-2.1	0.0	61.3*
O=C(Nc1ccc(O)cc1)c1ccc(C(=O)c2ccccc2)o1	2.3	22.2	1.6	3.9	0.7	-5.3
COc1ccc(-c2nc(Cn3c(SCc4cccc(F)c4)nc4ccncc43)c(C)o2)cc1OC	21.4	82.4*	19.3	-2.4	2.2	18.4
O=C(N/N=C/c1ccc([N+](=O)[O-])o1)c1cc2ccccc2o1	99.8*	8.0	15.0	-1.9	3.5	63.7*
O=C(NCCCc1ccncc1)C1CCC(=O)N(CCc2cccc(F)c2)C1 (centres undefined)	-4.7	-9.6	20.7	-1.9	-0.8	9.4
NC(=O)CC(NC(=O)Cc1ccc(Br)cc1)c1ccc(NCCc2cccc(F)c2)c([N+](=O)[O-])c1 (centres undefined)	-6.7	-10.0	0.1	-3.0	-1.5	5.2
CC(C)(C)c1nnc(N/N=C/c2cc(Br)ccc2O)n(N)c1=O	95.1*	112.1*	x	x	x	-30.9
CC(=O)Nc1ccc(NC(=O)C/C(C)=N/NC(N)=S)cc1	-0.1	-5.6	2.0	-1.8	-1.7	-5.5
COc1cccc(/C=N/NC(=S)NC2CC3CC2C2C=CCC32)c1O (centres undefined)	2.2	0.4	32.1	6.0	3.5	-19.3
COc1cc(/C=C/C(=O)N2CCCN(C(=O)/C=C/c3cc(OC)c(OC)c(OC)c3)CC2)cc(OC)c1OC	-11.1	-7.9	18.9	-2.4	-1.0	5.1
O=C(O)c1cccc([N+](=O)[O-])c1C(=O)Nc1nc2ccccc2s1	-2.6	-1.7	-22.5	-2.0	-0.3	-8.8
[O-][n+]1ccc(C(O)c2ccccc2)cc1 (centres undefined)	-5.0	-4.0	-0.1	1.8	1.5	3.1
CCN1CCN(CCCNC(=O)CCC(=O)N2CCOc3ccc(Cl)cc32)CC1	6.9	-11.2	-7.3	-0.7	1.2	-11.7
Cc1nc2ccccc2c(=O)n1/N=C/c1ccc2ccccc2c1O	115.3*	20.2	37.5	9.3	-0.4	24.0
N#CCSc1nc2c(c(=O)n1Cc1ccco1)C1(CCCC1)Cc1ccccc1-2	0.1	83.0*	27.5	-2.8	-2.8	36.0
CN1CCc2nc(SCC(=O)Nc3cccc(F)c3)c(C#N)c(-c3cccs3)c2C1	-13.7	3.5	15.1	2.0	-0.2	54.5*
COc1ccc(NC(=S)NN(C)C(=S)Nc2ccc(OC)cc2)cc1	1.9	123.3*	43.9	-1.8	0.3	-59.0
COc1ccc(C/C(C)=N/NC(=O)c2cccnc2)cc1	-7.2	-1.6	6.4	0.0	1.9	15.8
Cc1ccc(N=Nc2ccc(O)cc2)c(Br)c1	8.3	86.8*	-281.9	1.9	4.9	5.0

From PubChem BioAssay
